Compound activity as filed in PubChem BioAssay.
Rows were chosen to be rich in hits. Some 4.2% of all compounds tested hit in one or more screens of this group.
UPR XBP1 act = activators of adaptive XBP1 UPR arm, primary screen, cell-based, CHO-XBP1 luciferase reporter, luminescence, uHTS | IRE1-XBP1 UPR activation; percent of tunicamycin response, DMSO as zero | activation, % at 20 µM | 330,000 compounds, 0.33% hits | AID 463104, 2010;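 active means versus positive control, 20 µM dose yields 30% or more activation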
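Material: IRE1-XBP1 luciferase reporter CHO line / Quantity: one thousand reporter cells per well / Buffer or medium: F12 with 10% serum / Compound: 20 µM single concentration, DMSO 1% / Times: 6 h treatment, 37 °C / Detection: Steady-Glo luciferase glow luminescence, 10 min after reagent addition / Benchmarks: tunicamycin high, DMSO low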
CHOP inhibitor = inhibitors of CHOP promoter induction, primary screen, cell-based, unfolded protein response, luciferase reporter; inhibition, % at 10 µM; CHO-K1 CHOP-promoter luciferase, tunicamycin-induced, 15-18 h; 220,000 compounds, 3.8% hits;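 active means compounds that reduced the stress-induced luciferase reporter signal by more than about 70% of percent inhibition, limit read from the data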
UPR CHOP act = activators of apoptotic CHOP UPR arm, primary screen, cell-based, CHO-CHOP luciferase reporter, luminescence, uHTS; UPR activation; percent of tunicamycin response over DMSO baseline; activation, % at 10 µM; 330,000 compounds, 0.34% hits;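 active means at 10 µM dose, activation of 40% or more, normalized to positive control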
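System: CHO CHOP reporter cells. Amount: 500 cells per well. Buffer or medium: F12 medium, 10% FBS. Compound dosing: one dose, 10 µM in 0.5% DMSO. Incubation: 6 h compound exposure at 37 °C after overnight seeding. Technique: Steady-Glo luciferase luminescence. Benchmarks: tunicamycin and DMSO controls.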
TMEM16A inh = TMEM16A chloride channel inhibitors, primary screen, cell-based, HTS. Anoctamin-1 (Mus musculus), Q8BHY3. HEK293 TMEM16A/YFP iodide influx fluorescence, ionomycin. normalized B-score (activity score, 25-100; higher = stronger inhibition) at 10 µM. 310,000 compounds, 1.2% hits. AID 588511, 2011;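 active means ratio plate-corrected score three or more library SD toward inhibition, starting fluorescence score within five deviations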;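 further: score derived from kinetic fluorescence span divided by baseline fluorescence per well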
Target sequence (Q8BHY3 whole entry, looked up): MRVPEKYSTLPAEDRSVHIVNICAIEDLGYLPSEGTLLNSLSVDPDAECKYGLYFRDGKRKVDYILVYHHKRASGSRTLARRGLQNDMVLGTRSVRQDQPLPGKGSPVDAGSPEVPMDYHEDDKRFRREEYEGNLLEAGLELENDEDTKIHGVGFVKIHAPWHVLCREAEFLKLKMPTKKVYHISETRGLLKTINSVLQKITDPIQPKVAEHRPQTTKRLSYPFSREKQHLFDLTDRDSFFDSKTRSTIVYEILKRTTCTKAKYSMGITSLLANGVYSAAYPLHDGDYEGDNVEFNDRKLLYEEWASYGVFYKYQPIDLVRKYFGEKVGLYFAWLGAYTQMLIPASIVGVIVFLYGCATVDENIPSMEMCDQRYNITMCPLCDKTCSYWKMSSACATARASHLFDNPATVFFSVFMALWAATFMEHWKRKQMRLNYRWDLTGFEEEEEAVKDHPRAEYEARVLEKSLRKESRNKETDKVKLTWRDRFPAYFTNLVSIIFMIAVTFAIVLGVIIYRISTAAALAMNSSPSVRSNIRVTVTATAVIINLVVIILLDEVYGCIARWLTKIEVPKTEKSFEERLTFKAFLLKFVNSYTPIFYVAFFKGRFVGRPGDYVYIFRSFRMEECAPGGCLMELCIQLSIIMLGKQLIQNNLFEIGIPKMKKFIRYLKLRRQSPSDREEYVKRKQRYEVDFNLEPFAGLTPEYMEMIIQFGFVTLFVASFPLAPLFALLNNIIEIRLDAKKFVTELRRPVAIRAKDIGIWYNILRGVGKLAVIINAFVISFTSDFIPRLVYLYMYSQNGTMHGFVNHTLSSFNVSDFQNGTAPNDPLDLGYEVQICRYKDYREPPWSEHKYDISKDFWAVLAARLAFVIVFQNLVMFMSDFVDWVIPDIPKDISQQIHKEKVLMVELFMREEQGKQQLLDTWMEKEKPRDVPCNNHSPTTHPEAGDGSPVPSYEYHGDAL
Hep lipid drop = inhibitors of hepatocyte lipid droplet formation, primary screen, imaging, high-throughput imaging, BODIPY stain. AML12 mouse hepatocytes, oleate lipid droplets. inhibition, % at 6.5 µM. 240,000 compounds, 0.4% hits;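 active means lipid droplet intensity inhibited by at least 50%, with more than 500 cells counted; inconclusive means wells with under 300 cells, treated as cytotoxic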
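Material – AML12 mouse liver cells · Also added – oleate loading, 100 µM · Compound dosing – 6.5 µM single-point dosing · Times – overnight treatment with compound plus oleate · Measured by – fluorescence imaging, 20x objective, two fields per well · Read-out – percent inhibition of filter-corrected integrated lipid droplet intensity per well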
TMEM16A act = TMEM16A chloride channel activators or potentiators, primary screen, cell-based, HTS | Anoctamin-1 (Mus musculus), Q8BHY3 | HEK293 TMEM16A/YFP-H148Q/I152L, iodide quench fluorescence; active compounds read low | B-score at 10 µM | 340,000 compounds, 0.3% hits | AID 623877, 2012;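 active means fluorescence-ratio B-score plate-corrected deviation score at least 3 library SD below zero, with starting fluorescence score within 5 deviations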;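 further: channel opened by trigger with iodide after compound preincubation; score built on the fluorescence ratio of max minus min over baseline; more negative score means more quench and so TMEM16A activation or potentiation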
Large screens that a line does not name were inactive.

Cc1ccc(CNC(=O)Nc2ccc3c(c2)N(C)C(=O)CS3)cc1	none
CCOc1cccc(NC(=O)C2CC(=O)N(C)C(=Nc3ccccc3)S2)c1 (stereo not given)	none (no result: Hep lipid drop)
COc1cc(C2CC(=O)Oc3ccc(C(C)(C)C)cc32)cc(OC)c1OC (stereo not given)	none (no result: CHOP inhibitor, TMEM16A inh, Hep lipid drop)
CCc1cccc2c(SCC(=O)NCC3CCCO3)nc(-c3ccc(F)cc3)nc12 (stereo not given)	CHOP inhibitor 79
O=C(c1ccco1)N(Cc1ccc([N+](=O)[O-])cc1)c1ccc(Br)cc1	CHOP inhibitor 70.1 (no result: Hep lipid drop)
Cc1cc(Cn2nc(C(=O)NCc3cccc(C(F)(F)F)c3)cc2-c2ccccc2)on1	none (no result: CHOP inhibitor, Hep lipid drop)
CCOc1ccc(OCCSc2nnnn2C2CCCCC2)cc1	CHOP inhibitor 80
CSCCC(NS(=O)(=O)c1ccc(Cl)cc1)C(=O)OCc1c(Cl)cccc1Cl (stereo not given)	CHOP inhibitor 86
COC(=O)c1cc(S(=O)(=O)NCCc2ccc(C)cc2)c[nH]1	TMEM16A inh 25 (no result: CHOP inhibitor)
CC(=O)C1=C(O)C(=O)N(c2ccc(O)cc2)C1c1ccccc1 (stereo not given)	none (no result: CHOP inhibitor)
COc1cccc(CN(C)C(=O)c2ccc(OCC(=O)Nc3cccc(C(F)(F)F)c3)c(OC)c2)c1	TMEM16A inh 100 (no result: CHOP inhibitor, Hep lipid drop)
CC1CCCCC12NC(=O)N(CC(=O)Nc1ccc(N3CCOCC3)cc1)C2=O (stereo not given)	none
O=C1c2ccccc2C(=O)N1N(c1ccccc1)c1ccccc1	none (no result: UPR XBP1 act, CHOP inhibitor, UPR CHOP act, TMEM16A inh, Hep lipid drop)
CCOc1cc(CNCCO)cc(Br)c1OCc1ccc(Cl)cc1	CHOP inhibitor 75 (no result: Hep lipid drop)
CC(CN1C(C)CCCC1C)OC(=O)c1cccc(Br)c1 (stereo not given)	none (no result: CHOP inhibitor)
c1ccc(-c2nn3c(C4CCCCC4)nnc3s2)nc1	none (no result: Hep lipid drop)
O=C(O)c1ccc(NC2=C(Cl)C(=O)c3ccccc3C2=O)cc1	TMEM16A inh 100
COc1cccc(/C=N/Nc2ncnc3scc(-c4ccccc4)c23)c1O	CHOP inhibitor 75
Cc1cc(C)c(OCCCCNCc2ccccc2)c(Cl)c1	CHOP inhibitor 75.2 (no result: Hep lipid drop)
Cc1nn(CCCC(=O)Nc2sc3c(c2C#N)CCC3)c(C)c1[N+](=O)[O-]	none (no result: Hep lipid drop)
Cc1cccc(Cn2c(=O)oc3ccc(C)cc32)c1	none (no result: CHOP inhibitor, Hep lipid drop)
O=[N+]([O-])c1ccc(/C=N/Nc2ccnc3cc(Cl)ccc23)o1	none (no result: CHOP inhibitor)
CC(C)CN(C(=O)COC(=O)CNC(=O)c1ccccc1)c1c(N)n(Cc2ccccc2)c(=O)[nH]c1=O	none (no result: CHOP inhibitor, Hep lipid drop)
CCCCn1c(SCC(=O)NC(C)(C)C)nnc1-c1ccco1	TMEM16A inh 25 (no result: Hep lipid drop)
CC(/C=C/c1ccc(N(C)C)cc1)=N/N=C1/NC(=O)CC(C(=O)Nc2ccc(Cl)cc2)S1 (stereo not given)	CHOP inhibitor 71.3
Nc1nc(-c2ccccn2)nc(N)c1Cc1ccc(Cl)cc1Cl	UPR XBP1 act 43 (no result: Hep lipid drop)
COc1cccc(-c2nn(Cc3ccccc3)cc2CO)c1	none (no result: CHOP inhibitor)
CC(Oc1ccc(F)cc1)C(=O)Nc1ccccc1N1CCCCC1 (stereo not given)	Hep lipid drop inconclusive, TMEM16A act -21 (no result: CHOP inhibitor)
CCCn1nc([N+](=O)[O-])c(C(C#N)c2nc3ccccc3s2)c(Cl)c1=O (stereo not given)	TMEM16A inh 100
O=C(NCCCN1CCOCC1)c1ccc(-n2nc(C(F)(F)F)cc2-c2cccs2)cc1	CHOP inhibitor 76
COC(=O)Cc1[nH]n(-c2nc3ccccc3s2)c(=O)c1C(C)=Nc1ccc(Cl)cc1	CHOP inhibitor 83
Cc1cc(=O)oc2cc(O[C@@H]3O[C@H](CO)[C@@H](O)[C@H](O)[C@H]3O)ccc12	none (no result: CHOP inhibitor)
COC(=O)c1ccc2nc(-c3cccc(N)c3)cn2c1	CHOP inhibitor 80
Cc1cccc(NC(=O)CCNS(=O)(=O)c2cc(Br)cnc2N)c1C	none (no result: CHOP inhibitor)
Cc1csc(NC(=O)CCc2c(C)nc3cc(-c4ccc(Cl)cc4)nn3c2C)n1	CHOP inhibitor 88
COc1cc(OC)cc(C(=O)N2CCN=C2SCc2cccnc2)c1	none (no result: Hep lipid drop)
O=C(NC(Cc1ccccc1)C(=O)N1CCN(S(=O)(=O)c2ccccc2F)CC1)c1ccccc1 (stereo not given)	none (no result: CHOP inhibitor, TMEM16A inh, Hep lipid drop)
